Measured values: ChEMBL document CHEMBL3580554, “Design, synthesis, and anticonvulsant activity of new hybrid compounds derived from 2-(2,5-dioxopyrrolidin-1-yl)propanamides and 2-(2,5-dioxopyrrolidin-1-yl)butanamides” (J Med Chem, 2015)

Legend:
Liver microsome = test: Drug level in human liver microsomes treated with 50 uM 1-(1-Oxo-1-{4-[3-(trifluoromethyl)phenyl]piperazin-1-yl}-propan-2-yl)pyrrolidine-2,5-dione assessed as compound formation in presence of NADPH regeneration system pre-incubated at 37 degC for 5 min and measured 2 hrs after post NADPH system addition by UPLC and LC-MS/MS method; assay type: ADME
How it was run: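 The compound was incubated 2 h with human liver microsomes. Metabolites were detected by full-scan chromatogram and identified by LC/MS from their [M+H]+ molecular masses.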

Rattus norvegicus [1] = species: Rattus norvegicus; test: Inhibition of [125I]omega-conotoxin GVIA binding to N-type calcium channel in rat cerebral cortex synaptosomes at 100 uM incubated for 30 mins by scintillation counting based radioligand displacement assay; assay type: subcellular
Rattus norvegicus [2] = species: Rattus norvegicus; test: Inhibition of [3H]BTX binding to sodium channel site 2 in rat cerebral cortex synaptosomes at 10 uM incubated for 60 mins by scintillation counting based radioligand displacement assay; assay type: subcellular
How it was run: (§1)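 Synaptoneurosomal preparations from rat cerebral cortex were used. The read-out was inhibition of specific [3H]BTX binding to the voltage-sensitive sodium channel (site 2), expressed as % inhibition of control specific binding. Compounds were tested at 1, 10, 100 and 500 μM. Inhibition above 50% was taken as significant.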

Rattus norvegicus [3] = species: Rattus norvegicus; test: Inhibition of [3H]BTX binding to sodium channel site 2 in rat cerebral cortex synaptosomes at 100 uM incubated for 60 mins by scintillation counting based radioligand displacement assay; assay type: subcellular; how it was run: as §1
Rattus norvegicus [4] = species: Rattus norvegicus; test: Inhibition of [3H]BTX binding to sodium channel site 2 in rat cerebral cortex synaptosomes at 500 uM incubated for 60 mins by scintillation counting based radioligand displacement assay; assay type: subcellular; how it was run: as §1
Rattus norvegicus [5] = species: Rattus norvegicus; test: Inhibition of [3H]BTX binding to sodium channel site 2 in rat cerebral cortex synaptosomes at 1 uM incubated for 60 mins by scintillation counting based radioligand displacement assay; assay type: subcellular; how it was run: as §1
Mus musculus [6] = test: Anticonvulsant activity in Swiss mouse assessed as protection against seizures at 100 mg/kg, ip dosed 0.5 hrs before initiation of maximal electroconvulsions by maximal electroshock test; assay type: functional
How it was run: (§2)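 Mice were dosed i.p. at a fixed 300 or 100 mg/kg (6 Hz: 100 mg/kg only). Protection was then scored against MES, sc PTZ or 6 Hz seizures at pretreatment times of 0.25, 0.5, 1 and 2 h. Groups were four mice, scored as number protected / number tested. This also gives the time course and time of peak effect.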

Mus musculus [7] = test: Anticonvulsant activity in Swiss mouse assessed as protection against seizures at 300 mg/kg, ip dosed 0.5 hrs before initiation of maximal electroconvulsions by maximal electroshock test; assay type: functional; how it was run: as §2
Mus musculus [8] = test: Anticonvulsant activity in Swiss mouse assessed as protection against seizures at 100 mg/kg, ip dosed 0.25 hrs before initiation of maximal electroconvulsions by maximal electroshock test; assay type: functional; how it was run: as §2
Mus musculus [9] = test: Anticonvulsant activity in Swiss mouse assessed as protection against seizures at 100 mg/kg, ip dosed 2 hrs before initiation of maximal electroconvulsions by maximal electroshock test; assay type: functional; how it was run: as §2
Mus musculus [10] = test: Anticonvulsant activity in Swiss mouse assessed as protection against seizures at 300 mg/kg, ip dosed 1 hr before initiation of maximal electroconvulsions by maximal electroshock test; assay type: functional; how it was run: as §2
Mus musculus [11] = test: Anticonvulsant activity in Swiss mouse assessed as protection against seizures at 300 mg/kg, ip dosed 2 hrs before initiation of maximal electroconvulsions by maximal electroshock test; assay type: functional; how it was run: as §2
Mus musculus [12] = test: Anticonvulsant activity in Swiss mouse assessed as protection against seizures at 300 mg/kg, ip dosed 0.25 hrs before initiation of maximal electroconvulsions by maximal electroshock test; assay type: functional; how it was run: as §2
Mus musculus [13] = test: Anticonvulsant activity in Swiss mouse assessed as protection against seizures at 100 mg/kg, ip dosed 1 hr before initiation of maximal electroconvulsions by maximal electroshock test; assay type: functional; how it was run: as §2
Mus musculus [14] = test: Anticonvulsant activity in ip dosed Swiss mouse assessed as protection against seizures measured at 0.25 hrs of time to peak effect by maximal electroshock test; assay type: functional
How it was run: (§3)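 Median effective doses (ED50, mg/kg) were determined i.p. in mice at the time of peak effect in the MES, sc PTZ or 6 Hz tests. Only compounds giving at least 50% protection at 100 mg/kg in that test were taken forward.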

Mus musculus [15] = test: Anticonvulsant activity in ip dosed Swiss mouse assessed as protection against seizures measured at 0.5 hrs of time to peak effect by maximal electroshock test; assay type: functional; how it was run: as §3
Mus musculus [16] = test: Anticonvulsant activity in ip dosed Swiss mouse assessed as protection against seizures measured at 0.5 hrs of time to peak effect by subcutaneous pentylenetetrazole seizure test; assay type: functional; how it was run: as §3
Mus musculus [17] = test: Anticonvulsant activity in ip dosed Swiss mouse assessed as protection against seizures measured at 0.5 hrs of time to peak effect by 6 Hz test by 6 Hz psychomotor seizure test; assay type: functional; how it was run: as §3
Mus musculus [18] = species: Mus musculus; test: Protective index, ratio of neurotoxic TD50 in Swiss mouse by Chimney test to anticonvulsant ED50 in Swiss mouse measured at 0.5 hrs of time to peak effect by 6 Hz test by 6 Hz psychomotor seizure test; assay type: functional
How it was run: (§4)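 Protective index was calculated as TD50 (chimney test, mouse, i.p.) divided by ED50 from the matching MES, sc PTZ or 6 Hz test, both taken at the time of peak effect.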

Mus musculus [19] = species: Mus musculus; test: Protective index, ratio of neurotoxic TD50 in Swiss mouse by Chimney test to anticonvulsant ED50 in Swiss mouse measured at 0.5 hrs of time to peak effect by maximal electroshock test; how it was run: as §4
[20] = Toxicity in ip dosed Swiss mouse assessed as induction of motor performance impairment measured within 60 seconds measured at 0.5 hrs of time to peak effect by Chimney test; assay type: organism-based; conditions: in vivo
How it was run: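 Neurotoxicity was measured i.p. in mice by the chimney test for motor impairment. It was given as the median neurotoxic dose (TD50, mg/kg) at the time of peak effect.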

Compound	Activity (Mus musculus [6]) [%]	Activity (Mus musculus [7]) [%]	Activity (Mus musculus [8]) [%]	Activity (Mus musculus [9]) [%]	Activity (Mus musculus [10]) [%]	Activity (Mus musculus [11]) [%]	Activity (Mus musculus [12]) [%]	Activity (Mus musculus [13]) [%]	further results
CC(C(=O)N1C=CN(c2cccc(C(F)(F)F)c2)CC1)N1C(=O)CCC1=O (stereo not drawn)									Drug metabolism (Liver microsome): metabolite_detected
O=C(C(CO)N1C(=O)CC(O)C1=O)N1C=CN(c2cccc(C(F)(F)F)c2)CC1 (stereo not drawn)									Drug metabolism (Liver microsome): metabolite_detected
O=C(C(CO)N1C(=O)CCC1O)N1CCN(c2cccc(C(F)(F)F)c2)CC1 (stereo not drawn)									Drug metabolism (Liver microsome): metabolite_detected
CC(C(=O)N1CCN(c2ccc(O)c(C(F)(F)F)c2)CC1)N1C(=O)CCC1=O (stereo not drawn)									Drug metabolism (Liver microsome): metabolite_detected
CC1(C)O[C@@H]2[C@@H](CO[C@@]3(COS(N)(=O)=O)OC(C)(C)O[C@@H]23)O1									inhibition (Rattus norvegicus [1]): 3.1%
NC(=O)N1c2ccccc2C=Cc2ccccc21									inhibition (Rattus norvegicus [2]): 4.6%; inhibition (Rattus norvegicus [3]): 17.4%; inhibition (Rattus norvegicus [4]): 33.6%; inhibition (Rattus norvegicus [5]): 2.7%
CC(C(=O)N1CCN(c2ccccc2)CC1)N1C(=O)CCC1=O (racemic)	0	50	50	0	50	0	100	0	ED50 (Mus musculus [14]): 164 mg/kg
CC(C(=O)N1CCN(c2ccccc2Cl)CC1)N1C(=O)CCC1=O (racemic)		0			25	0	0		
CC(C(=O)N1CCN(c2ccc(Cl)cc2)CC1)N1C(=O)CCC1=O (racemic)	25	100	50	0	0	0	100	0	
CC(C(=O)N1CCN(c2ccccc2F)CC1)N1C(=O)CCC1=O (racemic)	0	50	75	0	50	25	100	0	ED50 (Mus musculus [14]): 151 mg/kg
CC(C(=O)N1CCN(c2cccc(F)c2)CC1)N1C(=O)CCC1=O (racemic)	0	50	75	0	75	100	100	0	ED50 (Mus musculus [14]): 137 mg/kg
CC(C(=O)N1CCN(c2ccc(F)cc2)CC1)N1C(=O)CCC1=O (racemic)	0	50	75	0	25	50	100	0	ED50 (Mus musculus [14]): 130 mg/kg
CC(C(=O)N1CCN(c2ccc(C(F)(F)F)cc2)CC1)N1C(=O)CCC1=O (racemic)		25			0	0	25		
Cc1cccc(N2CCN(C(=O)C(C)N3C(=O)CCC3=O)CC2)c1 (racemic)	0	50	0	0	0	0	100	0	
COc1cccc(N2CCN(C(=O)C(C)N3C(=O)CCC3=O)CC2)c1 (racemic)	0	50	25	0	0	0	75	0	
CC(C(=O)N1CCOCC1)N1C(=O)CCC1=O (racemic)		0			0	0	0		
CCC(C(=O)N1CCN(c2ccccc2)CC1)N1C(=O)CCC1=O (racemic)	25	75	25	0	75	25	75	0	ED50 (Mus musculus [14]): 149 mg/kg
CCC(C(=O)N1CCN(c2ccccc2Cl)CC1)N1C(=O)CCC1=O (racemic)		25			50	0	50		
CCC(C(=O)N1CCN(c2cccc(Cl)c2)CC1)N1C(=O)CCC1=O (racemic)	50	50	50	0	100	25	75	0	ED50 (Mus musculus [15]): 138 mg/kg
CCC(C(=O)N1CCN(c2ccc(Cl)cc2)CC1)N1C(=O)CCC1=O (racemic)		0			25	25	0		
CCC(C(=O)N1CCN(c2ccccc2F)CC1)N1C(=O)CCC1=O (racemic)	0	100	0	0	50	0	100	0	
CCC(C(=O)N1CCN(c2cccc(F)c2)CC1)N1C(=O)CCC1=O (racemic)	0	100	0	0	75	0	75	0	
CCC(C(=O)N1CCN(c2ccc(F)cc2)CC1)N1C(=O)CCC1=O (racemic)		25			25	0	0		
CCC(C(=O)N1CCN(c2ccccc2C(F)(F)F)CC1)N1C(=O)CCC1=O (racemic)		25			0	0	25		
CCC(C(=O)N1CCN(c2ccc(C(F)(F)F)cc2)CC1)N1C(=O)CCC1=O (racemic)		0			0	0	25		
CCC(C(=O)N1CCN(c2cccc(C)c2)CC1)N1C(=O)CCC1=O (racemic)	0	100	50	0	75	0	100	0	
CCC(C(=O)N1CCN(c2cccc(OC)c2)CC1)N1C(=O)CCC1=O (racemic)		0			0	0	25		
CCC(C(=O)N1CCOCC1)N1C(=O)CCC1=O (racemic)		0			0	0	0		
COC[C@@H](NC(C)=O)C(=O)NCc1ccccc1 [LACOSAMIDE]									ED50 (Mus musculus [15]): 9.4 mg/kg; ED50 (Mus musculus [16]): > 500 mg/kg; ED50 (Mus musculus [17]): 6.4 mg/kg; Ratio TD50/ED50 (Mus musculus [18]): 5.26; Ratio TD50/ED50 (Mus musculus [19]): 3.6; TD50 at 0.5 h [20]: 33.7 mg/kg
CCCC(CCC)C(=O)O [VALPROIC ACID]									ED50 (Mus musculus [17]): 130 mg/kg
